# Screening results deposited in PubChem BioAssay by Johns Hopkins Ion Channel Center.
# RGS4 block – inhibitors of human RGS4; P49798; HEK293 M3R/RGS4 inducible, Fluo-4 calcium flux; stronger effect = higher value; triggered by carbachol at its EC20; B-score at 10 µM; 310,000 tested, 0.45% active; AID 463165;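 active means B-score, a plate-corrected calcium signal, over three deviations above library mean, with baseline fluorescence within five deviations of library mean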;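 further: RGS4 expression induced by doxycycline in cells with stable M3 receptor; B-score is computed from the integrated fluorescence ratio over baseline after carbachol; higher B-score means a larger calcium signal and so more RGS4 inhibition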
# Target sequence (P49798 whole entry, looked up): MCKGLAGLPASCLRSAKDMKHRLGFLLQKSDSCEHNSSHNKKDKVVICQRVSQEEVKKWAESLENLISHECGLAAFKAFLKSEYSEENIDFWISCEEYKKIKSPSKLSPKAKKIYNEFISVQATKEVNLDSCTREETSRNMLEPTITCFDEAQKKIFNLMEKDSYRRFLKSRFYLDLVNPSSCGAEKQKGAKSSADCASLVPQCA
# MrgX1 antagonist – antagonists of human MrgX1 receptor. Q96LB2. MRGX1-HEK293 calcium flux, Fluo-4, BAM8-22 antagonism; stronger effect = lower value. B-score at 10 µM. 310,000 tested, 1.3% active;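 active means calcium-response B-score plate-corrected more than 3 library SD below zero, starting fluorescence within 5 deviations, no agonist response on first addition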;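 further: peak minus trough fluorescence over baseline after final BAM8-22 challenge near maximal dose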
# Target sequence (Q96LB2 whole entry, looked up): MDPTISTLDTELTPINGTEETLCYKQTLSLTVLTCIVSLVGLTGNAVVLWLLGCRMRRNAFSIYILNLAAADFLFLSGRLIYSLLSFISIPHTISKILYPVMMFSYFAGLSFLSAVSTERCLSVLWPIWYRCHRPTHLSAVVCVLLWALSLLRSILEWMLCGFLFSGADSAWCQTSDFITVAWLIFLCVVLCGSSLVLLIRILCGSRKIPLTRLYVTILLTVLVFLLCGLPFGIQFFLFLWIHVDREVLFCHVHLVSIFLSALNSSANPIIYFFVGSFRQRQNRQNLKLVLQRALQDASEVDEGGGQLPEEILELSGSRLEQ
# MrgX1 allo act – human MrgX1 positive allosteric modulation, primary screen | B-score at 10 µM | MrgX1-HEK293, Fluo-4 calcium flux, FDSS; stronger effect = higher value | 310,000 tested, 0.63% active;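 active means plate-corrected calcium response at least 3 library SD above typical, normal starting fluorescence, not activating the receptor alone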;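 further: compound read alongside a low EC10 to EC30 dose of BAM8-22 agonist; peak minus trough fluorescence over baseline measured at the second addition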
# RGS4 act – RGS4 potentiation or activation | HEK293 M3R/inducible RGS4, carbachol calcium flux Fluo4; stronger effect = lower value | AID 463111 | B-score at 10 µM | 310,000 tested, 0.92% active;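 active means B-score of the integrated calcium signal more than 4 SD below the library mean, with starting fluorescence not abnormally high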;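 further: negative B-score means reduced calcium response which marks RGS4 activation or potentiation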
#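 System – HEK293 FlpIn-TREx cells, stable M3R, doxycycline-inducible RGS4 · Reagent – ECmax carbachol challenge · Times – compound preincubation 20 min at room temperature before agonist · Technique – Fluo4 fluorescence kinetic imaging of calcium · Measure – B score of integrated Fluo4 ratio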
# MrgX1 agonist – human MrgX1 receptor agonism, primary screen; 310,000 tested, 0.44% active; MrgX1-HEK293 cells, Fluo-4 calcium fluorescence, agonist mode; stronger effect = higher value; B-score at 10 µM;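 active means calcium response B-score plate-corrected fluorescence ratio at least 3 library SD, with starting fluorescence B-score inside 5 SD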
#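 times = overnight plating, then 30 min 37 °C plus 30 min room-temperature dye loading | assay system = stable human MrgX1 HEK293 cell line | input = fifteen thousand cells per well | signal = kinetic calcium dye fluorescence, Fluo-4 NW | dosing = compound delivered in addition one of three | read-out = B-scored fluorescence response ratio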
# MrgX1 ant reconf – reconfirmed antagonist of human MrgX1 receptor signaling; remaining BAM8-22 calcium response % of control (stronger effect = lower value), % at 10 µM; 2,300 tested, 19% active; MrgX1-HEK293, BAM8-22 calcium flux, Fluo-4; stronger effect = lower value; AID 602420; shares compounds with MrgX1 antagonist;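 active means remaining agonist calcium response no higher than 100% minus 3 SD of agonist-only control wells, with starting fluorescence near control levels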;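 further: agonist BAM8-22 given at a near maximal EC90 to ECmax level; peak minus minimum fluorescence divided by baseline after agonist addition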
# HEK293 Ca flux – MrgX1 antagonist counter-screen hit in parental HEK293 cells; shares compounds with MrgX1 antagonist; Fluo-4 calcium fluorescence, FDSS; fluorescence ratio F(max-min)/F0 at 10 µM; 4,000 tested, 2% active;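 active means duplicate-averaged calcium fluorescence ratio at least three times the standard deviation of buffer wells, a nonspecific response in parental cells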
# HEK293 Ca counter – activity in parental HEK293 cells without MrgX1; AID 624114; fluorescence ratio F(max-min)/F0 at 10 µM; shares compounds with MrgX1 antagonist; 4,000 tested, 0.4% active; parental HEK293 calcium flux, Fluo-4 fluorescence ratio; stronger effect = higher value;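 active means calcium fluorescence ratio, averaged over duplicates, at least 3 SD of the buffer-well ratio, meaning a nonspecific response in receptor-free cells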;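 further: untransfected parental HEK293 lacking MrgX1 used as counterscreen for MrgX1 allosteric activators; fluorescence change taken during the second addition on a kinetic imager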
# HEK293 Ca cntr2 – counter-screen for MrgX1 activators: effect in parental HEK293 cells | Fluo-4 calcium fluorescence (FDSS); stronger effect = higher value | shares compounds with MrgX1 antagonist | fluorescence ratio F(max-min)/F0 at 10 µM | 4,000 tested, 8.7% active;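 active means calcium fluorescence ratio at least three times the spread of buffer wells, meaning a non-specific response in parental cells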
# An asterisk follows results filed as active; i = inactive; / = no result given. In the library only some 3.5% were active in any assay of this set; here they are far more common.
SMILES,RGS4 block,MrgX1 antagonist,MrgX1 allo act,RGS4 act,MrgX1 agonist,MrgX1 ant reconf,HEK293 Ca flux,HEK293 Ca counter,HEK293 Ca cntr2
CN(C(=O)CC(=O)Nc1ccc(Cl)c(Cl)c1)c1ccccc1,i,i,i,i,i,/,/,/,/
CCOc1ccc(OCCN2C(=O)NC3(CCCc4ccccc43)C2=O)cc1 (stereo not given),i,-5.47*,i,i,i,i,i,i,i
Cc1ccccc1NC(=O)CCN1CCCCCC1,i,-6.08*,i,i,i,i,i,i,i
Cc1ccc2c(c1)cc(CN(Cc1ccc3c(c1)OCO3)S(=O)(=O)c1ccccc1)c1nnnn12,i,-4.52*,i,i,i,i,i,i,i
Cn1ncc(Br)c1NC(=O)Nc1ccccc1,i,i,i,i,i,/,/,/,/
CCOC(=O)CCSc1cc(C)c2ccccc2n1,i,i,i,i,i,/,/,/,/
O=C(NCc1ccc2c(c1)OCO2)c1cc2ncc(Br)cn2n1,/,i,i,/,i,/,/,/,/
CCOc1cc(C2C3=C(CC(C)(C)CC3=O)Nc3n[nH]c(C)c32)ccc1O (stereo not given),i,i,i,i,i,/,/,/,/
N#Cc1ccccc1S(=O)(=O)N1CCN(CC(=O)NC(=O)NC2CCCCC2)CC1,i,-6.33*,i,i,i,i,i,i,i
CCOc1ccc(NC(=O)CS(=O)(=O)c2cn(C)c3ccccc23)cc1,i,-7.96*,i,i,i,i,i,i,i
O=C(O)Cc1sc(NC2CCCCC2)nc1-c1ccc(Cl)cc1,i,-9.63*,i,i,i,82.0%*,i,i,i
COc1ccc(C(=O)N2CCN(CCc3ccccc3)CC2)cc1[N+](=O)[O-],i,i,i,i,i,/,/,/,/
O=C(Nc1c2c(nn1-c1cccc(Cl)c1)CS(=O)(=O)C2)c1ccc2c(c1)OCO2,i,i,i,i,i,/,/,/,/
O=C(COc1ncnc2sccc12)NC1CCCc2ccccc21 (stereo not given),i,-7.44*,i,i,i,79.6%*,i,i,i
O=C(CCNC(=O)c1ccc(Cl)cc1)NCc1cccc(C(F)(F)F)c1,i,-10.1*,i,i,i,i,i,i,i
Cc1ccc(C(=O)Nc2nc3ccc(S(C)(=O)=O)cc3s2)o1,i,i,i,i,i,/,/,/,/
COc1ccc(OC)c(NC(=O)C23CC4CC(C2)CC(n2cnc(Br)n2)(C4)C3)c1,i,-5.25*,i,i,i,i,i,i,i
Nc1nc(/C=C/c2cccnc2)nc(-c2ccccc2O)n1,i,-4.81*,i,i,i,i,i,i,i
CCSC1=C(C#N)C(c2ccc(C)o2)CC(=O)N1 (stereo not given),i,i,i,i,i,/,/,/,/
CC1CCN(C2CCN(S(=O)(=O)c3ccc(F)cc3)CC2)CC1,i,i,i,i,i,/,/,/,/
C/C(=N\NC(=O)c1nc2ccccn2c1C)c1cc2ccccc2o1,i,i,i,i,i,/,/,/,/
O=C(Nc1ccc(N2C(=O)C3C4C=CC(C4)C3C2=O)cc1)Nc1nncs1 (stereo not given),i,-4.63*,i,i,i,i,i,i,i
